# Source: PubChem BioAssay
# The list is not random: actives were taken first. Their share in the collection is about 2.4%.
# NPY Y2 blocker = NPY-Y2 receptor antagonists, primary screen, cell-based | inhibition, % at 2.7 µM | 140,000 tested, 0.99% active | Neuropeptide Y receptor type 2 (Homo sapiens), P49146 | NPY-Y2 expressing cells, antagonist mode; in the data active = inhibition above about 17%;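 note: 0% = vehicle with agonist challenge and 100% = reference antagonist with challenge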
# S1P4 antagonist = S1P4 receptor antagonists, primary screen, cell-based; Sphingosine 1-phosphate receptor 4 (Homo sapiens), O95977; S1P4-expressing cells, antagonist mode, reporter read-out; inhibition, % at 4.98 µM; 220,000 tested, 0.26% active; AID 1510, 2009; in the data active = inhibition above about 29%;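 note: 0% = wells stimulated with agonist and 100% = vehicle wells without agonist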
# NPY-Y1 antag = NPY-Y1 receptor antagonists, primary screen, cell-based | Neuropeptide Y receptor type 1 (Homo sapiens), P25929 | HEK293-CNG Y1 cells, membrane potential fluorescence; NPY at EC95, then isoproterenol | inhibition, % at 3.6 µM | 200,000 tested, 1% active;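 active = inhibition above the campaign mean inhibition of all tested compounds plus 3 SD, cut at about 20% in these data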;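 note: 0% = DMSO wells given NPY plus isoproterenol and 100% = isoproterenol alone without NPY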
# Target sequence (P25929 whole entry, looked up): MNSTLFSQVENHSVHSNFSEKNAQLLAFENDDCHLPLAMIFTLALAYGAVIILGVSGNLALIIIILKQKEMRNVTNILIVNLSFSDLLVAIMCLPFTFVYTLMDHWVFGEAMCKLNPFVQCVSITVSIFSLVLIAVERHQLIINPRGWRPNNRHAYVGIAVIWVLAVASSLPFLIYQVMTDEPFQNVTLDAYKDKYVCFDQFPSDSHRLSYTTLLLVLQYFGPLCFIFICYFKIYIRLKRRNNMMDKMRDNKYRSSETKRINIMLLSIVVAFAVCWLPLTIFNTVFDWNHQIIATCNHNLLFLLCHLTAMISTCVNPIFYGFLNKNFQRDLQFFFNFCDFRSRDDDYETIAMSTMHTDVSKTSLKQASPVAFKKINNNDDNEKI
#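 Assay system: HEK293 Y1/CNG channel cell line; Doses: single compound dose of 3.6 µM, 0.4% DMSO; Timing: dye 3 h, compound 60 min room temperature, stimulation 45 min; Technique: Membrane-potential fluorescent dye readout; Measure: % inhibition of NPY effect.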
# NPY-Y1 PAM-ag = NPY-Y1 receptor potentiators or agonists, primary screen, cell-based; Neuropeptide Y receptor type 1 (Homo sapiens), P25929; 220,000 tested, 0.37% active; NPY-Y1 expressing cells, potentiator/agonist activation; activation, % at 3.6 µM; in the data active = activation above about 33%, passing the limit was not always enough;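 note: cells stimulated with NPY at EC10 then isoproterenol at EC100; 0% = low agonist plus stimulus and 100% = saturating agonist plus stimulus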
# S1P4 ag = S1P4 receptor agonists, primary screen, cell-based. Sphingosine 1-phosphate receptor 4 (Homo sapiens), O95977. S1P4-expressing cell line, agonist reporter assay. activation, % at 4.98 µM. 220,000 tested, 0.35% active. AID 1509, 2009; in the data active = activation above about 11%;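 note: 0% = DMSO vehicle and 100% = reference agonist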
# NPY-Y2 PAM-ag = NPY-Y2 potentiators or agonists, primary screen, cell-based. Neuropeptide Y receptor type 2 (Homo sapiens), P49146. cells expressing NPY-Y2, potentiator/agonist read-out. activation, % at 3.6 µM. 220,000 tested, 0.45% active; in the data active = activation above about 27%;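 note: cells stimulated with NPY near EC25 plus isoproterenol at EC100; 0% = vehicle plus submaximal agonist and 100% = vehicle plus saturating agonist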
# * marks the source's active call; other numbers are inactive results; x = not tested or not shown.
SMILES,NPY Y2 blocker,S1P4 antagonist,NPY-Y1 antag,NPY-Y1 PAM-ag,S1P4 ag,NPY-Y2 PAM-ag
Cc1ccc(S(=O)(=O)Nc2ccc(NC(=O)c3ccc(F)cc3)cc2)cc1,x,-14,1,13,0,-2
CCCC(NCC(O)COc1ccc(-c2ccccc2)cc1)c1ccccc1 (configuration not stated),x,-1,2,-19,-2,-18
Cn1c(=O)c(C#N)c(-c2ccc(F)cc2)c2cc(C(=O)c3cc(Cl)cc(Cl)c3O)cnc21,x,1,x,58*,1,92*
CCc1ccccc1NC(=O)CN1C(=O)C2CCCN2c2ncc(Cl)cc21 (configuration not stated),23*,-21,33*,-7,-1,-33
O=C(OCC(=O)c1c[nH]c2ccccc12)c1ccc(Br)o1,1,3,-3,63*,-2,70*
CCCN(c1ccc(C(C)C)cc1)S(=O)(=O)c1c(C)noc1C,28*,22,22*,0,0,-5
COCCCNC(=O)c1c(N)n(/N=C/c2cccs2)c2nc3ccccc3nc12,19*,-10,7,-2,2,6
CC/C(=N/NC(=O)c1ccc(Br)o1)c1ccc(Cl)cc1,5,-1,8,-3,-1,-2
CCOC(=O)C1=C(C)NC(SCc2cc(=O)[nH][nH]2)=C(C#N)C1c1cccs1 (configuration not stated),1,-1,6,1,1,10
CC(C)NCC(O)c1ccc(NS(C)(=O)=O)cc1 (configuration not stated),x,8,-15,96*,0,78
COc1ccc(NC(=O)CSc2nc3ccccc3c(=O)n2CCNC(C)=O)cc1,2,0,1,3,-1,-29
Cc1ccc(C)c(OCC(=O)Nc2nonc2NC(=O)COc2cc(C)ccc2C)c1,21*,-9,24*,-72,-1,-8
COC(=O)c1cc(C(=O)c2ccc(Cl)cc2Cl)cn1C,2,-21,5,-2,-2,-6
CCOC(=O)c1ccc(N2C(=O)C3CC=C(C)CC3C2=O)cc1 (configuration not stated),0,5,25*,-27,0,-26
Cc1nc(N)sc1C(=O)N/N=C/c1cccnc1,x,-14,2,19,0,1
O=C1CCC(=O)N1c1nc2n(n1)C(c1ccccc1)C=C(c1ccc(Br)cc1)N2 (configuration not stated),0,4,-6,89*,-2,7
O=C(NC(NC(=S)Nc1ccc(Cl)cc1Cl)C(Cl)(Cl)Cl)c1cccc([N+](=O)[O-])c1 (configuration not stated),-1,0,5,56*,0,56*
CC(Oc1ccc(/C=N/NC(=O)Cc2cccc3ccccc23)cc1)C(=O)O (configuration not stated),x,-2,x,16,1,-8
COC(=O)c1c(NC(=O)c2c(-c3ccccc3Cl)noc2C)sc2c1CCC2,23*,6,37*,-25,0,-32
COc1cc(/C=N\NC(=O)c2ccc(=O)[nH]n2)cc(OC)c1OC,0,6,6,13,0,17
COc1cc(SC)ccc1C(=O)Nc1ccc(C)cc1,x,9,1,-10,-2,-6
O=C(CSc1nnc(CCCN2C(=O)c3cccc4cccc(c34)C2=O)n1-c1ccccc1)NCCCN1CCOCC1,1,6,-2,-21,2,-1
CCOc1ccc(NC(=O)CCCc2cc(-c3ccc(OCC)cc3)on2)cc1,0,-22,0,7,1,-27
CC(NC(=O)c1ccc(N(C)C)cc1)C1CC2CCC1C2 (configuration not stated),1,34*,-3,4,1,4
Nc1c(C(=O)NCCN2CCOCC2)c2nc3ccccc3nc2n1-c1ccc2c(c1)OCO2,-2,-17,-4,-16,1,21
SMILES,NPY Y2 blocker,S1P4 antagonist,NPY-Y1 antag,NPY-Y1 PAM-ag,S1P4 ag,NPY-Y2 PAM-ag
CC(=O)c1c(C)[nH]c(C(=O)Nc2ccc(Cl)c(S(=O)(=O)N3CCOCC3)c2)c1C,0,-12,1,18,1,-9
COc1ccc(N2C(=O)/C(=C/c3cccnc3)NC2=S)cc1,-3,-23,-6,2,1,7
CC(O)CNCCNCc1c(OCc2ccccc2)ccc2ccccc12 (configuration not stated),38*,4,96*,-116,-2,-41
CNc1ccn(C2CCCO2)c(=O)n1 (configuration not stated),x,-1,x,32,-1,-2
CN(Cc1ccccc1)C(=O)c1oc(=O)c2ccccc2c1-c1ccccc1,23*,-22,31*,-2,0,-10
CCCCNc1nnc(SCC(=O)c2c[nH]c3ccccc23)s1,3,-13,8,-24,0,-14
CCN(CC)S(=O)(=O)c1ccc(C)c(NC(=O)c2cc(C)oc2C)c1,x,-18,20*,15,-1,-5
O=C(NC1CCCCC1)C(c1ccc2ncccc2c1)N(Cc1ccccc1)C(=O)c1cccs1 (configuration not stated),25*,-16,24*,-1,-3,-27
COC(=O)CSc1nnc(-c2ccc(S(=O)(=O)N3CCCCC3)cc2)o1,0,0,-20,63*,-2,42*
Cc1c(Cl)cnc(NC(=O)COC(=O)CCC(=O)c2cccs2)c1Cl,3,-9,7,-18,-2,6
COC(=O)CN1C(c2ccc(Cl)cc2)=Nc2ccc(Cl)cc2C1c1ccccc1 (configuration not stated),19*,4,27*,-24,-2,-5
O=C1c2ccccc2C(=O)c2c(Nc3ccc(CCO)cc3)ccc(O)c21,x,1,x,121*,0,117*
O=C(NC1CCCCC1)C(c1ccccc1)N(Cc1ccco1)C(=O)Cn1cnc2ccccc21 (configuration not stated),55*,3,78*,-130,3,-97
CC(C)=CCN1CCN(Cc2ccc(C#CC(C)(C)O)cc2)CC1CCO (configuration not stated),x,3,2,10,1,-7
CCOC(=O)c1c(C)[nH]c(C(=O)C(C)Sc2ccc(Cl)cc2)c1C (configuration not stated),34*,2,84*,-32,-1,-26
COc1ccccc1NC(=O)c1ccccc1-c1nc(-c2ccccc2OC)no1,9,-4,12,-30,1,-20
CC1(C)Cc2cccc(OCC(O)CNCc3ccccn3)c2O1 (configuration not stated),5,-11,-6,80*,1,66*
